Reference: paper PMC7113734 (Antiviral Research, 2016)
Like-named read-outs stand apart in the source and are kept apart here.

How the values were obtained:
[1] = test system: drug-resistant HIV-1 strains; assay: Antiviral activity against drug-resistant HIV-1 strains in MT-4; format: cell-based; conditions: MT-4
MT-4 cells = assay: Toxicity to MT-4 cells; format: cell-based; conditions: all assays
[2] = test system: drug resistant clinical HIV isolates; assay: Antiviral activity against drug-resistant HIV-1 in PBMCs; format: cell-based; conditions: Human immunodeficiency virus 1, PBMC
[3] = test system: HIV attachment to HeLa-CD4-LTR-β-gal cells; assay: Attachment inhibition assay; format: cell-based, HIV-1; conditions: Human immunodeficiency virus 1, read-out: Attachment inhibition EC50 ± SD
[4] = test system: HL2/3 cells expressing HIV-1 gp120 and gp41 fusing with HeLa-CD4-LTR-β-gal cells; assay: Fusion inhibition assay; format: cell-based; conditions: Human immunodeficiency virus 1, HL2/3, read-out: Fusion inhibition EC50 ± SD
Outline: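 HeLa-CD4-LTR-β-Gal cells incubated with test compound for 1 h at 37°C/5% CO2, then co-cultured 48 h with HL2/3 cells. Cells lysed and β-galactosidase expression measured by chemiluminescent Gal-Screen.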

wild type HIV-1 RT = wild type HIV-1 RT (Human immunodeficiency virus type 1 group M subtype B, UniProt P04585); assay: Biochemical RT inhibition assay
HIV-1 integrase = HIV-1 integrase (Human immunodeficiency virus type 1 group M subtype B, UniProt P04585); assay: HIV-1 integrase inhibition assay; format: biochemical
HIV-1 protease = HIV-1 protease (Human immunodeficiency virus type 1 group M subtype B, UniProt P04585); assay: HIV-1 protease inhibition assay; format: biochemical
HIVIIIB = assay: Cell-to-cell virus transmission assay in CEM-SS cells; format: cell-based, HIV-1
HIV strain 92US727 = assay: Cell-to-cell virus transmission assay in fresh human PBMCs; format: cell-based, HIV-1
Outline: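 HIV-infected fresh human PBMCs treated 3 days with six concentrations of test compound. Passaged every 3 days for three passages at fixed compound concentration; 80% of culture volume replaced with fresh compound-containing medium and uninfected cells. Cell-free supernatants collected on sub-culture days for RT activity and extracellular p24 antigen. TCID50 per passage by endpoint dilution.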

[5] = test system: IIIB strain of HIV-1 in CEM-SS cells; assay: Combination drug interaction evaluation; format: cell-based
Outline: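 CEM-SS cells infected with HIV-1 IIIB; inhibition of cytopathic effect measured for the test compound in two-drug combinations with known anti-HIV agents. Efficacy and toxicity analysed by Prichard–Shipman MacSynergy II. Expected additive inhibition computed from each agent's single-agent dose–response; inhibition above expected at each concentration calculated at 95%, 99% and 99.9% confidence. −99 to −51 μM2% scored antagonistic; <−100 highly antagonistic.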

HIV-1IIIB [6] = assay: Drug-resistant virus selection by serial dose escalation; format: cell-based; conditions: fourteen passages, CEM-SS cells
HIV-1IIIB [7] = assay: Antiviral activity with added serum proteins in CEM-SS cells; format: cell-based
[8] = test system: clinical HIV-1 subtype B virus 92US723; assay: Antiviral activity with added serum proteins in fresh human PBMCs; format: cell-based; conditions: 50% human serum, AAGP or HSA vs medium only
cytochrome P450 enzymes = assay: Inhibition of cytochrome P450 enzymes; format: in vitro ADME
hERG = hERG (Homo sapiens, UniProt Q12809); assay: Standard hERG test for cardiotoxicity
Chain of hERG (Q12809 whole entry): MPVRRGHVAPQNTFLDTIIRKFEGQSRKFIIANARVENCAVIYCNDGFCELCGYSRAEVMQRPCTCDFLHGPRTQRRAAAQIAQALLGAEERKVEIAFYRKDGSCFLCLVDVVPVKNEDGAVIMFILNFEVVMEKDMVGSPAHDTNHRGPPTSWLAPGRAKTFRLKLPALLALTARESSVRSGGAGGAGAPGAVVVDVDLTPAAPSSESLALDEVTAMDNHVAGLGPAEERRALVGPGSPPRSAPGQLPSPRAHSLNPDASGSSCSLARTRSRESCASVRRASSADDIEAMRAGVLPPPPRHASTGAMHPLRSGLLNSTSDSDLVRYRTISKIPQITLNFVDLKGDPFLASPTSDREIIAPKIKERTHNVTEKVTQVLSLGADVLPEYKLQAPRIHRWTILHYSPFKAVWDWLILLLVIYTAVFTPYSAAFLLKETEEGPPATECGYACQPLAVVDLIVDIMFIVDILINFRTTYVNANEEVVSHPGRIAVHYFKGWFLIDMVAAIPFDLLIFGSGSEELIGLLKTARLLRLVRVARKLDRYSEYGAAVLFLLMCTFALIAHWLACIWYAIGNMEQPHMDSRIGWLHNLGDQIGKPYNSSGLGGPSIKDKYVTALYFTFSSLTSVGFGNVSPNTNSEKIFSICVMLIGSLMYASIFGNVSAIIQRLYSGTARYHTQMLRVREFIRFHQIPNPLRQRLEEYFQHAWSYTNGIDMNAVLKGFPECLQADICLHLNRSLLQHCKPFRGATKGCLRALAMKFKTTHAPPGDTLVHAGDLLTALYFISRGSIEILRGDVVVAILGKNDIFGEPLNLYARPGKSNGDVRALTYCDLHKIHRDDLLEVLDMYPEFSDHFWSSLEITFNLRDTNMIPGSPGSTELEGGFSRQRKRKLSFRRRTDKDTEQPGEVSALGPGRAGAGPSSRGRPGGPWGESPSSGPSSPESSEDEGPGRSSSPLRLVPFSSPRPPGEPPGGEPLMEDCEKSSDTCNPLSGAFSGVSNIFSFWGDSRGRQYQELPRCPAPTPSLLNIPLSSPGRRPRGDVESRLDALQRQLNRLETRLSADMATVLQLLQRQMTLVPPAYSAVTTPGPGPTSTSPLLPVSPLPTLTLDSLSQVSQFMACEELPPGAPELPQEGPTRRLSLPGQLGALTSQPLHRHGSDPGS

Pharmacokinetics in rats = format: in vivo; conditions: male, Sprague-Dawley, rat, plasma
Outline: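 Male Sprague-Dawley rats, n = 3 per route. Prodrug given as IV bolus (50 mg/kg, 12.5 mg/mL in 5% DMSO/50% PEG300 in saline) or PO (1000 mg/kg, […] in 2% CMC suspension). Blood sampled over 24 h into sodium fluoride plus citric acid, kept on wet ice <10 min, then centrifuged at 4 °C. Plasma stored at −80 °C; prodrug and active metabolite quantified by UPLC-MS/MS (prodrug LLOQ 0.10 ng/mL).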

in vitro = conditions: human, CC50 (cytotoxic concentration), fresh human PBMCs

With `CCCC(=O)OCSc1ccccc1C(=O)NCCC(N)=O` [NS1040, ((2-((3-amino-3-oxopropyl)carbamoyl)phenyl)thio)methyl butyrate] the EC50 ([1]; Human immunodeficiency virus 1, read-out: Mean EC50 ± SD, AZT- and NNRTI-resistant, RT 4xAZT/L100I) was 3.54 ± 2.02 µM, the EC50 ([1]; Human immunodeficiency virus 1, read-out: Mean EC50 ± SD, AZT- and NNRTI-resistant, RT 4xAZT/Y181C) was 5.24 ± 0.18 µM and the EC50 ([1]; Human immunodeficiency virus 1, read-out: Mean EC50 ± SD, AZT-resistant, RT 4xAZT (D67N/K70R/T215Y/K219Q)) was 4.24 ± 0.91 µM. The EC50 ([1]; Human immunodeficiency virus 1, read-out: Mean EC50 ± SD, Atazanavir-resistant, PR I50L) was 1.27 ± 0.19 µM, the EC50 ([1]; Human immunodeficiency virus 1, read-out: Mean EC50 ± SD, Didanosine-resistant, RT L74V) was 4.59 ± 0.61 µM and the EC50 ([1]; Human immunodeficiency virus 1, read-out: Mean EC50 ± SD, Enfuviritide-resistant, Env V38A/N126K) was 5.48 ± 0.01 µM. It also gave an EC50 ([1]; Human immunodeficiency virus 1, read-out: Mean EC50 ± SD, Indinavir-, Ritonavir-resistant, PR I84V) of 3.33 ± 0.44 µM, an EC50 ([1]; Human immunodeficiency virus 1, read-out: Mean EC50 ± SD, Indinavir-, Ritonavir-resistant, PR V82A) of 6.73 ± 1.06 µM and an EC50 ([1]; Human immunodeficiency virus 1, read-out: Mean EC50 ± SD, Indinavir-, Ritonavir-resistant, PR V82F/I84V) of 3.52 ± 1.7 µM. For the same compound, the EC50 ([1]; Human immunodeficiency virus 1, read-out: Mean EC50 ± SD, Lamivudine-resistant, RT M184V) was 3.5 ± 1.1 µM, the EC50 ([1]; Human immunodeficiency virus 1, read-out: Mean EC50 ± SD, NNRTI-resistant, RT K103N/Y181C) was 5.19 ± 0.06 µM and the EC50 ([1]; Human immunodeficiency virus 1, read-out: Mean EC50 ± SD, NNRTI-resistant, RT K103N) was 5.02 ± 0.14 µM. For the same compound, the EC50 ([1]; Human immunodeficiency virus 1, read-out: Mean EC50 ± SD, NNRTI-resistant, RT L100I) was 1.61 ± 0.41 µM, the EC50 ([1]; Human immunodeficiency virus 1, read-out: Mean EC50 ± SD, NNRTI-resistant, RT V106A) was 4.07 ± 0.78 µM and the EC50 ([1]; Human immunodeficiency virus 1, read-out: Mean EC50 ± SD, NNRTI-resistant, RT V108I) was 4.7 ± 0.17 µM. For the same compound, the EC50 ([1]; Human immunodeficiency virus 1, read-out: Mean EC50 ± SD, NNRTI-resistant, RT V179D) was 5.01 ± 0.31 µM, the EC50 ([1]; Human immunodeficiency virus 1, read-out: Mean EC50 ± SD, NNRTI-resistant, RT Y181C) was 4.52 ± 1.07 µM and the EC50 ([1]; Human immunodeficiency virus 1, read-out: Mean EC50 ± SD, NNRTI-resistant, RT Y188C) was 4.72 ± 0.55 µM. For the same compound, the EC50 ([1]; Human immunodeficiency virus 1, read-out: Mean EC50 ± SD, Raltegravir-resistant, IN Q148H/G140S) was 4.16 ± 0.26 µM, the EC50 ([1]; Human immunodeficiency virus 1, read-out: Mean EC50 ± SD, Saquinavir-resistant, PR G48V/L90M) was 1.1 ± 0.32 µM and the EC50 ([1]; Human immunodeficiency virus 1, read-out: Mean EC50 ± SD, Tenofovir-resistant, RT K65R) was 5.21 ± 0.08 µM. The “non-toxic up to high test concentration” value (MT-4 cells) was over 100 µM, the EC50 ([2]; read-out: PBMC/HIV-1 EC50 ± SD, Multi-drug resistant AD. MDR) was 7.21 ± 4.38 µM and the EC50 ([2]; read-out: PBMC/HIV-1 EC50 ± SD, Multi-drug resistant MDR769) was 4.77 ± 0.95 µM. The EC50 ([2]; read-out: PBMC/HIV-1 EC50 ± SD, NNRTI-resistant A17R) was 10 ± 4.78 µM, the EC50 ([2]; read-out: PBMC/HIV-1 EC50 ± SD, NNRTI-resistant N119) was 5.9 ± 1.31 µM and the EC50 ([2]; read-out: PBMC/HIV-1 EC50 ± SD, PI-resistant 144-44) was 8.38 ± 5.4 µM. It also gave an EC50 ([2]; read-out: PBMC/HIV-1 EC50 ± SD, PI-resistant 1002-60) of 3.66 ± 0.28 µM, an EC50 ([2]; read-out: PBMC/HIV-1 EC50 ± SD, PI-resistant 1022-48) of 3.45 ± 2.26 µM and an EC50 ([2]; read-out: PBMC/HIV-1 EC50 ± SD, PI-resistant 1026-60) of 3.29 ± 0.57 µM. The EC50 ([2]; read-out: PBMC/HIV-1 EC50 ± SD, PI-resistant 1064-52) was 2.62 ± 1.87 µM, the EC50 ([2]; read-out: PBMC/HIV-1 EC50 ± SD, Wild Type 92US727) was 5.58 ± 0.12 µM and the EC50 [3] was over 100 µM. For the same compound, the EC50 [4] was over 100 µM, the EC50 (wild type HIV-1 RT) was over 100 µM and the EC50 (HIV-1 integrase) was over 100 µM. For the same compound, the EC50 (HIV-1 protease) was over 100 µM, the “fold less effective than MDH-1-38 at reducing cell to cell HIV transmission” value (HIVIIIB) was “approximately 3 fold” and the RT (HIVIIIB; Passage 1, 2 μM) was 27 cpm. It also gave a TCID50/mL (HIVIIIB; Passage 1, 2 μM) of 0 TCID50/mL, a p24 (HIVIIIB; Passage 1, 2 μM) of 725 pg/mL and an RT (HIVIIIB; Passage 2, 2 μM) of 1063 cpm. For the same compound, the p24 (HIVIIIB; Passage 2, 2 μM) was 85,803 pg/mL, the RT (HIVIIIB; Passage 3, 2 μM) was 7036 cpm and the TCID50/mL (HIVIIIB; Passage 3, 2 μM) was 1.31 × 10^4 TCID50/mL. For the same compound, the p24 (HIVIIIB; Passage 3, 2 μM) was 1,570,937 pg/mL, the RT (HIV strain 92US727; Passage 1, 5 μM) was 222 cpm and the TCID50/mL (HIV strain 92US727; Passage 1, 5 μM) was 4.18 × 10^2 TCID50/mL. The p24 (HIV strain 92US727; Passage 1, 5 μM) was 766 pg/mL, the RT (HIV strain 92US727; Passage 2, 5 μM) was 595 cpm and the TCID50/mL (HIV strain 92US727; Passage 2, 5 μM) was 6.86 × 10^3 TCID50/mL. The p24 (HIV strain 92US727; Passage 2, 5 μM) was 1731 pg/mL, the RT (HIV strain 92US727; Passage 3, 5 μM) was 9728 cpm and the TCID50/mL (HIV strain 92US727; Passage 3, 5 μM) was 6.52 × 10^4 TCID50/mL. For the same compound, the p24 (HIV strain 92US727; Passage 3, 5 μM) was 61,967 pg/mL, the mean synergy volume ([5]; in combination with amprenavir) was 111 ± 27.8 μM^2% and the mean synergy volume ([5]; in combination with enfuviritide) was 115 ± 39.5 μM^2%. For the same compound, the mean synergy volume ([5]; in combination with lamivudine) was 180 ± 128 μM^2%, the mean synergy volume ([5]; in combination with lopinavir) was 212 ± 62.2 μM^2% and the mean synergy volume ([5]; in combination with nelfinavir) was 282 ± 61.5 μM^2%. For the same compound, the mean synergy volume ([5]; in combination with ritonavir) was 143 ± 33.5 μM^2%, the mean synergy volume ([5]; in combination with stavudine) was 110 ± 68 μM^2% and the “selection of resistant virus” value (HIV-1IIIB [6]) was “did not result in resistance”. The “fold decrease in potency” value (HIV-1IIIB [7]; in the presence of 50% human AB serum) was about 4.5 fold, the “fold decrease in potency” value (HIV-1IIIB [7]; in the presence of HSA (10 mg/mL)) was “did not exhibit a significant decrease in potency” and the “change in antiviral activity with serum protein additives” value [8] was “no significant change in antiviral activity”. The “inhibition of cytochrome P450 enzymes” value (cytochrome P450 enzymes) was “neither NS1040 nor MDH-1-38 had significant inhibitory activity”, the “hERG test for cardiotoxicity” value (hERG) was “negative” and the concentration at 1 h (Pharmacokinetics in rats; iv, 50 mg/kg) was under 0.1 ng/mL. For the same compound, the concentration at 0.75 h (Pharmacokinetics in rats; po, 1000 mg/kg) was under 0.1 ng/mL and the CC50 (in vitro) was over 216 µM.
